Arbovirus inh = arbovirus infection inhibition; arbovirus infection cell-based antiviral screen; inhibition, % at 10 µM; 200,000 compounds, 0.37% hits; AID 1251; in the data active means inhibition above about 30%
L major viab = inhibitors of Leishmania major promastigote growth; Leishmania major promastigotes, resazurin fluorescence viability; 200,000 compounds, 9% hits; inhibition, % at 10 µM; AID 1063;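 further: promastigotes grown with compound for 44 hours at 28 °C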
Wee1 stabilizer = blocks degradation of human Wee1 kinase. 220,000 compounds, 1.2% hits. reporter increase, % at 5 µM. HeLa Luc-Wee1K328M stability, luciferase luminescence; 100% = proteasome inhibitor MG132 effect. AID 1321. P30291;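 active means activation above the mean of all tested compounds plus 3 SD, set per screening run, cut at about 8.8% in these data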;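 further: cells exposed to compound for 20 h before luminescence read; 0% = DMSO alone and 100% = MG132 at 30 µM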
Target sequence (P30291 whole entry K328M): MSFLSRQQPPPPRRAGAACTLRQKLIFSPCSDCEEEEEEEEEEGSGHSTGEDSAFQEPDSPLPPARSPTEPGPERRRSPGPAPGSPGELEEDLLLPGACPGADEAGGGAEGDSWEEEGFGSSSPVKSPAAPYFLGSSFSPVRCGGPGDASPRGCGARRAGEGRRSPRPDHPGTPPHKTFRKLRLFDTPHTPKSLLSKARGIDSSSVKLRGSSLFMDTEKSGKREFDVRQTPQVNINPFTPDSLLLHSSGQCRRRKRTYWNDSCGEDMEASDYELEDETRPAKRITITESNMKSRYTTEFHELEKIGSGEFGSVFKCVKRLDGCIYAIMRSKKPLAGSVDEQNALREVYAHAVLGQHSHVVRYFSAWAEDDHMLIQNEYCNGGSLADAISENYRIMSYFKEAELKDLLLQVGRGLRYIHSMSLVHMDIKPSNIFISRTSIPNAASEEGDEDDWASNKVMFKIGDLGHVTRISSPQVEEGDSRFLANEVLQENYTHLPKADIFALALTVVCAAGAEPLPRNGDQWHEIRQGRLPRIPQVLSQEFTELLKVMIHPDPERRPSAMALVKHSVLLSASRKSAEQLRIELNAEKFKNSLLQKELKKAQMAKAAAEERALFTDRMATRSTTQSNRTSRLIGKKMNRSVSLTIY
PKD1 inh = PKD1 (human) kinase inhibition | Q15139 | PKD1 kinase fluorescence polarization assay | inhibition, % (no concentration beside the values) | 200,000 compounds, 0.056% hits | AID 797
Rad51 HR inh = blocks human Rad51 in homologous recombination; hRad51 DNA strand exchange, fluorescence dequenching; 200,000 compounds, 0.085% hits; inhibition, % at 10 µM;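 active means inhibition above 40% at the single screening dose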;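 further: 0% = DMSO control wells and 100% = blanks with heterologous ssDNA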
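Material: Human Rad51 nucleoprotein filaments preassembled on unlabelled ssDNA | Also added: Labelled 47-mer dsDNA for strand exchange | Dosing: Single dose, 10 µM final compound | Schedule: 30-min compound preincubation and 15-min exchange, both room temperature | Technique: Fluorescence dequenching at 485/520 nm | Measure: Percent inhibition relative to plate controls and blanks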
CHOP inh = inhibitors of CHOP induction in ER stress response; CHO-K1 CHOP-promoter luciferase, tunicamycin-induced, 15-18 h; inhibition, % at 10 µM; 220,000 compounds, 3.8% hits; AID 2732;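 active means compounds that reduced the stress-induced luciferase reporter signal by more than about 70% of percent inhibition, limit read from the data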;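 further: 0% = tunicamycin plus vehicle and 100% = wells without tunicamycin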
An asterisk follows results filed as active; · = no result given. Compounds with a hit are over-represented: about 12% of the library has one in this group of screens. Unless noted, no stated cut-off is given here; in the data, active means inhibition above about 50%; inactive means the rest.

SMILES | Arbovirus inh | L major viab | Wee1 stabilizer | PKD1 inh | Rad51 HR inh | CHOP inh
NC(N)=NC(=S)Nc1ccc(Cl)cc1 | · | · | -1 | · | · | -17
CC(=O)Nc1nc(-c2cc([N+](=O)[O-])cs2)cs1 | -11 | 75* | -2 | 2 | 4 | 7
COCCN(Cc1cc2cc(C)ccc2nc1Cl)C(=O)Nc1ccccc1OC | -5 | -5 | 3 | 3 | 2 | 5
CCOC(=O)NC(=O)C(/C=N/c1sccc1C(=O)OC)=C(\C)O | -2 | -2 | 1 | -4 | 12 | 28
O=C(CN1CCN(Cc2ccccc2)CC1)N=Nc1c(O)[nH]c2ccccc12 | -10 | 96* | 2 | 8 | -8 | 10
COc1ccccc1N1C(C)=CC(=C(C#N)c2nc3ccccc3s2)C=C1C | -7 | 52* | 6 | -5 | -12 | -12
CCOC(=O)C1CCCN(C(=O)c2cc(-c3ccc(C)cc3)nc3ccccc23)C1 (stereo unspecified) | -1 | 32 | -1 | 2 | 13 | 36
BrC(=C\c1ccccc1)/C=N/Nc1ccc2nncn2n1 | · | · | -3 | · | 27 | 12
COc1ccccc1-c1cn[nH]c1-c1ccc(OCc2ccc(F)cc2)cc1O | · | · | -2 | · | · | 12
CCOC(=O)C1=C(c2ccccc2)OC(N)=C(C#N)C1c1ccc(Br)s1 (stereo unspecified) | 10 | 9 | 0 | -4 | -7 | 82*
CCC1(C)Cc2sc3c(=O)[nH]c(=S)[nH]c3c2CO1 (stereo unspecified) | 6 | -1 | 3 | -5 | 4 | 8
COc1ccccc1OCCC(=O)OCC(=O)NC(C)c1ccccc1 (stereo unspecified) | 1 | -4 | 3 | -8 | -16 | 21
CCN1CC(CN(C)Cc2nc(-c3ccc(C(F)(F)F)cc3)oc2C)CC1=O (stereo unspecified) | 3 | 56* | 2 | -11 | · | 21
CC(=O)Nc1ccc(OC(=O)C(CCS(C)(=O)=O)N2C(=O)c3ccccc3C2=O)cc1 (stereo unspecified) | 1 | 91* | -1 | -5 | -1 | 14
COc1ccc(CCC(=O)NNC(=S)Nc2cccc(C(C)=O)c2)cc1 | 2 | -2 | -4 | -2 | -12 | 1
CCOc1ccc(S(=O)(=O)N(C(=O)c2ccco2)c2cc3sc(=O)oc3c3ccccc23)cc1 | -17 | 97* | 1 | -7 | 2 | 39
O=C(NCCc1nc2ccccc2[nH]1)c1cc([N+](=O)[O-])cc([N+](=O)[O-])c1 | -5 | 98* | -1 | -4 | 1 | -4
O=C(NCc1nc2ccccc2[nH]1)C1=C[C@H](c2ccccc2)C[C@H](OCc2ccc(CO)cc2)O1 | 6 | 14 | 0 | 2 | -7 | 21
CCn1c(SCC(=O)NC(=O)NCc2ccco2)nc2sc(C)c(C)c2c1=O | -3 | 22 | 9.8* | -9 | · | 55
Cn1c(CSCc2ccc(F)cc2)nnc1SCC(=O)Nc1cccc(C(=O)O)c1 | · | · | 0 | · | 1 | 13
NC(N)=[N+]1CCc2ccccc2C1 | · | · | · | · | · | 1
CN(c1ccccc1)S(=O)(=O)c1ccc(C(=O)Nc2nnc(-c3ccc(F)cc3)o2)cc1 | -12 | 4 | -6 | 3 | -2 | 44
N#Cc1ccc(/C=C/C(=O)c2ccco2)cc1 | 1 | 31 | 0 | -2 | 6 | -12
CSc1cccc(NC(=S)N(CCCN2CCCC2)Cc2cccn2Cc2ccc(Cl)cc2)c1 | -30 | 101* | 8 | -1 | -4 | 22
COc1ccc(/C=C\C(=O)c2c(O)ccc3c(C)cc(=O)oc23)cc1OC | -15 | 100* | 0 | -4 | 16 | 73*
SMILES | Arbovirus inh | L major viab | Wee1 stabilizer | PKD1 inh | Rad51 HR inh | CHOP inh
COCCN1C=C(C(=O)OC)C(c2cc3c(cc2Br)OCO3)C(C(=O)OC)=C1 | 5 | 62* | -1 | 4 | -5 | 3
COc1ccc(CCNC(=O)CSc2nnc3ccc(-c4cccnc4)nn23)cc1OC | 3 | 4 | 3 | -6 | 14 | -4
COC(=O)C1=C(C)N(c2ccccc2)C(=S)NC1c1ccccc1C(F)(F)F (stereo unspecified) | 10 | 70* | -3 | -10 | -14 | 11
O=C(Nc1ccon1)c1cccc(S(=O)(=O)N2CCCCC2)c1 | 4 | -4 | -2 | 1 | · | 12
Cc1ccccc1-c1n[nH]c(=S)n1/N=C/c1c(C)nn(-c2ccccc2)c1C | -8 | 7 | 1 | 1 | -1 | 30
COc1ccc(OC)c(NC(=O)c2nnn(Cc3ccc(Br)cc3F)c2N)c1 | -16 | -4 | -1 | -1 | 3 | 88*
COc1ccc2c(c1OC)C(=O)OC2Nc1nc(-c2cccc([N+](=O)[O-])c2)cs1 (stereo unspecified) | · | · | 0 | · | -1 | -5
COc1ccccc1NC(=O)CN1CCC(n2c(C)nc3cc(F)ccc32)CC1 | 33* | 32 | -1 | -12 | -4 | 34
